Measurements from article PMC3703919 (Clinical cancer research : an official journal of the …, 2009).

Legend:
[1] = system: patients with advanced solid tumors; test: Phase I dose escalation: toxicity assessment; assay type: in vivo, human
Procedure, shortened: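 Cohorts of three started at 100 μg/kg s.c. daily ×5 per 21-d cycle, with planned levels of 100–1,000 μg/kg. One DLT expanded a cohort to six. DLT was grade ≥3 toxicity at least possibly treatment-related, and MTD allowed ≤1/6 with DLT. Exam and labs ran weekly in cycle 1, then on day 1 of later cycles, graded by CTCAE v3.0.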

[2] = Pharmacokinetics: plasma Ang-; assay type: in vivo, human
[3] = 18 patients, 100-700 μg/kg s.c. daily x5 every 21 d, CTCAE v3.0, count

SMILES: CC[C@H](C)[C@H](NC(=O)[C@H](Cc1ccc(O)cc1)NC(=O)[C@@H](NC(=O)[C@H](CCCNC(=N)N)NC(=O)[C@@H](N)CC(=O)O)C(C)C)C(=O)N[C@@H](Cc1c[nH]cn1)C(=O)N1CCC[C@H]1C(=O)O [Ang-(1-7), Angiotensin-(1-7)]
- SAE possibly related to Ang-(1-7) ([1]; 400 μg/kg, one patient with metastatic pancreatic cancer, first cycle): grade 3 deep vein thrombosis
- dose-limiting toxicities encountered ([1]; 700 μg/kg dose): stroke (grade 4) and reversible cranial neuropathy (grade 3)
- Cerebrovascular ischemia, grade 2, adverse events at least possibly related to treatment [1, 3]: 0
- Cerebrovascular ischemia, grade 3, adverse events at least possibly related to treatment [1, 3]: 0
- Cerebrovascular ischemia, grade 4, adverse events at least possibly related to treatment [1, 3]: 1
- Cerebrovascular ischemia, total, adverse events at least possibly related to treatment [1, 3]: 1
- Fatigue, grade 2, adverse events at least possibly related to treatment [1, 3]: 2
- Fatigue, grade 3, adverse events at least possibly related to treatment [1, 3]: 0
- Fatigue, grade 4, adverse events at least possibly related to treatment [1, 3]: 0
- Fatigue, total, adverse events at least possibly related to treatment [1, 3]: 2
- Gingival regression, grade 2, adverse events at least possibly related to treatment [1, 3]: 1
- Gingival regression, grade 3, adverse events at least possibly related to treatment [1, 3]: 0
- Gingival regression, grade 4, adverse events at least possibly related to treatment [1, 3]: 0
- Gingival regression, total, adverse events at least possibly related to treatment [1, 3]: 1
- Hypocalcemia, grade 2, adverse events at least possibly related to treatment [1, 3]: 1
- Hypocalcemia, grade 3, adverse events at least possibly related to treatment [1, 3]: 0
- Hypocalcemia, grade 4, adverse events at least possibly related to treatment [1, 3]: 0
- Hypocalcemia, total, adverse events at least possibly related to treatment [1, 3]: 1
- Muscle weakness, grade 2, adverse events at least possibly related to treatment [1, 3]: 1
- Muscle weakness, grade 3, adverse events at least possibly related to treatment [1, 3]: 0
- Muscle weakness, grade 4, adverse events at least possibly related to treatment [1, 3]: 0
- Muscle weakness, total, adverse events at least possibly related to treatment [1, 3]: 1
- Musculoskeletal pain, grade 2, adverse events at least possibly related to treatment [1, 3]: 2
- Musculoskeletal pain, grade 3, adverse events at least possibly related to treatment [1, 3]: 0
- Musculoskeletal pain, grade 4, adverse events at least possibly related to treatment [1, 3]: 0
- Musculoskeletal pain, total, adverse events at least possibly related to treatment [1, 3]: 2
- Neuropathy, cranial, grade 2, adverse events at least possibly related to treatment [1, 3]: 0
- Neuropathy, cranial, grade 3, adverse events at least possibly related to treatment [1, 3]: 1
- Neuropathy, cranial, grade 4, adverse events at least possibly related to treatment [1, 3]: 0
- Neuropathy, cranial, total, adverse events at least possibly related to treatment [1, 3]: 1
- Orthostasis, grade 2, adverse events at least possibly related to treatment [1, 3]: 1
- Orthostasis, grade 3, adverse events at least possibly related to treatment [1, 3]: 0
- Orthostasis, grade 4, adverse events at least possibly related to treatment [1, 3]: 0
- Orthostasis, total, adverse events at least possibly related to treatment [1, 3]: 1
- Thrombosis/thrombus/embolism, grade 2, adverse events at least possibly related to treatment [1, 3]: 0
- Thrombosis/thrombus/embolism, grade 3, adverse events at least possibly related to treatment [1, 3]: 1
- Thrombosis/thrombus/embolism, grade 4, adverse events at least possibly related to treatment [1, 3]: 0
- Thrombosis/thrombus/embolism, total, adverse events at least possibly related to treatment [1, 3]: 1
- hematologic toxicity ([1]; all dose levels 100-700 μg/kg, 18 patients): No hematologic toxicity was observed
- bleeding complications or episodes of hypertension ([1]; all dose levels, 18 patients): No bleeding complications or episodes of hypertension were observed
- patients with mild muscle cramps ([1]; all dose levels, 18 patients): three
- treatment-related deaths ([1]; all dose levels, 18 patients): no treatment-related deaths
- recommended phase II dose ([1]; s.c. once daily for 5 consecutive days on a 3-week cycle): 400 µg/kg
- Tmax ([2]; human, sc): 1 h
- dose-dependent increases in drug exposure ([2]; s.c. 100-700 μg/kg, RIA): observed only at the highest dose level
